The results in this text go back to ChEMBL document CHEMBL2176957, “Discovery of a novel noniminosugar acid α glucosidase chaperone series” (J Med Chem, 2012).

The target of data set [1] is T1, Lysosomal alpha-glucosidase (Homo sapiens, UniProt P10253). The data set can be described thus: Inhibition of wild type recombinant GAA preincubated for 5 mins measured after 45 mins using red-shifted dye by fluorescence assay. The note with it: for pIC50: read-out: IC50.
Data set [2] addresses T1, Lysosomal alpha-glucosidase. Description: Inhibition of wild type recombinant GAA preincubated for 5 mins measured after 45 mins using blue-shifted dye by fluorescence assay. The settings on record: for pIC50: read-out: IC50.
For data set [3], the system named is Caco-2. The data set can be described thus: Permeability from apical to basolateral side of human Caco2 cells.
The nature of data set [4]: Aqueous solubility in PBS buffer.
In data set [5] the test system is Liver. Description: Half life in mouse liver microsomes.
The subject of data set [6] is Caco-2. The data set can be described thus: Permeability from basolateral to apical side of human Caco2 cells.
Data set [7] has as its target T1, Lysosomal alpha-glucosidase. The data set can be described thus: Increase in translocation of GAA to lysosome in human F0833 cells at 5 uM after 5 days by confocal laser-scanning microscopic analysis. It counts as cell-based. In a few lines:
(§1)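 Wild-type primary dermal fibroblasts or Pompe patient fibroblasts (F3248, F0833, F2845; low passage) treated with compound for 5 or 6 days. Fixed in 3% paraformaldehyde, permeabilized with 0.1% Triton X-100, blocked, stained with mouse anti-GAA (Alexa-488) and goat anti-cathepsin D (Alexa-555), DAPI counterstain. Confocal images taken at fixed laser settings; percentage of cells with lysosomal GAA co-localization scored.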

For data set [8], the system named is Caco-2. The data set can be described thus: Efflux ratio from basolateral to apical side to apical to basolateral side of human Caco2 cells. It counts as ADME, cell-based.
The target of data set [9] is T1, Lysosomal alpha-glucosidase. The data set can be described thus: Increase in translocation of GAA to lysosome in human F2845 cells at 1 uM after 5 days by confocal laser-scanning microscopic analysis. The format is cell-based. In a few lines:
as §1

Data set [10] shares this target. The data set can be described thus: Increase in GAA activity in human wild type skin fibroblasts incubated for 5 days followed by 18 to 40 hrs wash out by fluorescence assay relative to vehicle-treated control. The procedure, abridged:
(§2)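 Fibroblasts seeded at 5,000 cells/well and treated 5 days, with media and compound renewed on day 3. Assayed directly or after PBS wash and 18 h or 40 h in compound-free medium. Cells were incubated 2 h at 37 °C in pH 4.0 citrate/phosphate buffer with 3 mM 4-MUG and acarbose, then stopped at pH 10. Background subtracted, normalized to vehicle (100%); triplicate, mean ±SD.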

The target is the same in data set [11]. Description: Increase in translocation of GAA to lysosome in human F3248 cells at 5 uM after 5 days by confocal laser-scanning microscopic analysis. It counts as cell-based. The procedure, abridged:
as §1

Data set [12] shares this target. Description: Increase in translocation of GAA to lysosome in human F2845 cells at 5 uM after 5 days by confocal laser-scanning microscopic analysis. The format is cell-based. The procedure, abridged:
as §1

For data set [13] the target is unchanged. The data set can be described thus: Increase in translocation of GAA to lysosomes in human wild type skin fibroblasts at 5 uM after 6 days by confocal laser-scanning microscopic analysis. The procedure, abridged: as §1
For data set [14] the target is unchanged. Description: Increase in translocation of GAA to lysosome in human F3248 cells at 1 uM after 5 days by confocal laser-scanning microscopic analysis. The format is cell-based. In a few lines:
as §1

The target is the same in data set [15]. Description: Increase in GAA activity in human wild type skin fibroblasts incubated for 5 days by fluorescence assay relative to vehicle-treated control. The procedure, abridged: as §2
Data set [16] has the same target. Description: Increase in translocation of GAA to lysosomes in human wild type fibroblasts at 15 uM after 6 days confocal laser-scanning microscopic analysis. In a few lines:
as §1

Data set [17] in a line: Cytotoxicity in human F2845 cells at 5 uM after 6 days by confocal laser-scanning microscopic analysis. The format is cell-based. The note with it: f2845, 144 h. The procedure, abridged: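 Primary wild-type dermal fibroblasts and patient-derived Pompe fibroblasts (passage 7) grown on chamber slides and exposed to compound for 5 or 6 days. Viability judged from the cultures examined by immunostaining and confocal microscopy.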

Data set [18] deals with T1, Lysosomal alpha-glucosidase. The data set can be described thus: Increase in GAA activity in human F2845 cells incubated for 5 days by fluorescence assay relative to vehicle-treated control. The format is cell-based. The procedure, abridged: as §2
For data set [19] the target is unchanged. The data set can be described thus: Increase in translocation of GAA to lysosome in human F0833 cells at 1 uM after 5 days by confocal laser-scanning microscopic analysis. It counts as cell-based. The procedure, abridged:
as §1

The target is the same in data set [20]. Description: Ratio of Kd for wild type recombinant NT-495 labelled GAA to IC50 for wild type recombinant GAA (unknown origin.
For data set [21] the target is unchanged. The data set can be described thus: Increase in GAA activity in human F2845 cells incubated for 5 days followed by 18 to 40 hrs wash out by fluorescence assay relative to vehicle-treated control. It counts as cell-based. In a few lines: as §2
For data set [22] the target is unchanged. Description: Binding affinity at wild type recombinant GAA assessed as rise in melting temperature of protein using SYPRO Orange dye by fluorescence assay. The procedure, abridged: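 Thermal shift of recombinant wild-type GAA (1 μM) with SYPRO Orange (5×) in 50 mM citrate buffer pH 5.0 with 100 mM KCl, 10 mM NaCl, 1 mM MgCl2. Six-point compound series, 0.82–200 μM final, 2% DMSO, DMSO controls. Heated 20 to 95 °C at 4.8 °C/s; fluorescence ex 498/em 580 nm; Tm calculated from the melt curve.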

Data set [23] has the same target. The data set can be described thus: Binding affinity at wild type recombinant GAA assessed as thermostabilization of protein at 50 uM incubated at 66 degC for 60 mins. The procedure, abridged:
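GAA incubated at 66 °C for 60 min with compound at 50 μM, compared with room-temperature incubation. Residual enzymatic activity read out and expressed as the ratio of heated to room-temperature activity; DMSO controls run in duplicate.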

pIC50: −log10 of the molar value. Converted amounts (≈) assume the structure as drawn. The source made the active and inactive calls. No cut-off for these calls is given here.

As for `O=C1Cc2cc(S(=O)(=O)N3CCN(c4ccc([N+](=O)[O-])cc4)CC3)ccc2N1`, the pIC50 in [1] was 5.49; in data set [2], 5.44.
On the same counts, the results for `O=C1Cc2cc(S(=O)(=O)N3CCN(c4ccc(Cl)cc4)CC3)ccc2N1` are 4.03 and 4.03.
With `CC(=O)c1ccc(N2CCN(S(=O)(=O)c3ccc4c(c3)CCC(=O)N4)CC2)cc1`, the IC50 result in data set [1] and in data set [2] was “Not Active” each time.
In the case of `CC(=O)N1CCN(c2ccc(NS(=O)(=O)c3ccc4c(c3)CC(=O)N4)cc2)CC1`, the IC50 result in data set [1] and in data set [2] was “Not Active” throughout.
Turning to `O=C1Cc2cc(S(=O)(=O)N3CCN(c4ccc(CO)cc4)CC3)ccc2N1`, the pIC50 in [1] and in data set [2] was 4.89 in each case.
Regarding `CC(=O)c1ccc(N2CCN(S(=O)(=O)c3ccc4[nH]c(=O)oc4c3)CC2)cc1`, the IC50 result in data set [1] and in [2] was “Not Active” in each case.
Take `CC(=O)c1ccc(N2CCN(S(=O)(=O)c3ccc4c(c3)n(C)c(=O)n4C)CC2)cc1`: the IC50 entry in data set [1] and in data set [2] was “Not Active” throughout.
Regarding `Cc1ccc(N2CCN(S(=O)(=O)c3ccc4c(c3)CC(=O)N4)CC2)cc1`, the IC50 entry in [1] and in [2] was “Not Active” in each case.
Take `CC(=O)c1ccc(N2CCN(C(=O)c3ccc4c(c3)CC(=O)N4)CC2)cc1`: the IC50 result in data set [1] and in data set [2] was “Not Active” throughout.
In the case of `O=C1Cc2cc(S(=O)(=O)N3CCN(c4ccc(C(F)(F)F)cc4)CC3)ccc2N1`, the IC50 result in [1] and in data set [2] was “Not Active” throughout.
On to `CC(=O)c1ccc(N2CCN(S(=O)(=O)c3ccc4c(c3)C(Cl)(Cl)C(=O)N4)CC2)cc1`, for which the values for the pIC50 in [1] and in data set [2] were 4.39 and 4.49, respectively.
On the same counts, the results for `COc1ccc(N2CCN(S(=O)(=O)c3ccc4c(c3)CC(=O)N4)CC2)cc1` are 4.73 and 4.63.
On to `O=C1Cc2cc(S(=O)(=O)N3CCN(c4cccc(C(F)(F)F)c4)CC3)ccc2N1`, for which the pIC50 in data set [1] and in [2] was 4.83 each time.
As to `O=C1Cc2cc(S(=O)(=O)N3CCN(c4ccc(O)cc4)CC3)ccc2N1`, the pIC50 is 5.63 in data set [1] and 5.73 in [2]. The Papp in data set [3] was 17.8 ×10⁻⁶ cm/s; in [6], 19.5 ×10⁻⁶ cm/s. The same compound came in with a solubility in data set [4] of 37.3 µM (≈ 13.9 µg/mL). For the same compound, the t1/2 in data set [5] was over 1 h.
In the case of `O=C1Cc2cc(S(=O)(=O)N3CCNCC3)ccc2N1`, the IC50 result in data set [1] and in data set [2] was “Not Active” throughout.
Consider `CC(=O)c1ccc(N2CCN(C(=O)c3ccc4c(c3)CCC(=O)N4)CC2)cc1`, for which the IC50 entry in data set [1] and in data set [2] was “Not Active” in each case.
Consider `O=C1Cc2cc(S(=O)(=O)N3CCN(c4ccc(F)cc4)CC3)ccc2N1`, for which the IC50 entry in data set [1] and in data set [2] was “Not Active” throughout.
On to `CC(=O)c1ccc(N2CCN(S(=O)(=O)c3ccc4c(c3)CCCC(=O)N4)CC2)cc1`, for which the IC50 result in [1] and in [2] was “Not Active” throughout.
Turning to `COC(=O)c1ccc(N2CCN(S(=O)(=O)c3ccc4c(c3)CC(=O)N4)CC2)cc1`, the figures for the pIC50 in [1] and in data set [2] were 4.44 and 4.59, respectively.
Taken in the same sequence, the figures for `O=Cc1ccc(N2CCN(S(=O)(=O)c3ccc4c(c3)CC(=O)N4)CC2)cc1` were 5.39 and 5.44.
In the case of `CC(=O)c1ccc(N2CCN(S(=O)(=O)c3ccc4c(c3)oc(=O)n4C)CC2)cc1`, the IC50 result in [1] and in [2] was “Not Active” throughout.
Consider `CC(=O)c1ccc(N2CCN(S(=O)(=O)c3ccc4c(c3)C(=O)OC4)CC2)cc1`, for which the IC50 entry in data set [1] and in data set [2] was “Not Active” throughout.
For the compound `CC(=O)c1ccc(N2CCN(S(=O)(=O)c3cc4c(cc3Cl)NC(=O)C4)CC2)cc1`, the result in data set [7], in [10], in data set [11], in data set [12], in data set [15] and in data set [18] was Active. Besides, the result in data set [21], in [22] and in data set [23] was Active. Also, the Ratio in data set [8] stood at 0.57; in data set [20] it was 20. The result in data set [9], in [14] and in [19] was inactive. The pIC50 in [1] and in [2] was 5.79 each time. Also, the Activity in data set [13] was 30%; in data set [16] it was 40%; in [17] it was “Toxic”. In addition, the Papp in data set [3] is 54.3 ×10⁻⁶ cm/s; in data set [6], 30.9 ×10⁻⁶ cm/s. The same compound came in with a solubility in [4] of 20.8 µM (≈ 9.03 µg/mL). This compound displayed a t1/2 in [5] of over 1 h.
For the compound `CC(=O)c1ccc(N2CCN(S(=O)(=O)c3ccc4c(c3)OCC(=O)N4)CC2)cc1`, the IC50 result in [1] and in data set [2] was “Not Active” each time.
As for `CC(=O)c1ccc(N2CCN(S(=O)(=O)c3ccc4c(c3)CCCN4C(C)=O)CC2)cc1`, the IC50 result in data set [1] and in data set [2] was “Not Active” throughout.
Consider `CC(=O)c1ccc(N2CCN(S(=O)(=O)c3ccc4[nH]c(=O)[nH]c4c3)CC2)cc1`, for which the IC50 entry in data set [1] and in data set [2] was “Not Active” in each case.
As to `O=C1Cc2cc(S(=O)(=O)N3CCN(c4ccc(Br)cc4)CC3)ccc2N1`, the IC50 result in [1] and in data set [2] was “Not Active” in each case.
Turning to `CC(=O)c1ccc(N2CCN(S(=O)(=O)c3ccc(N4CCCC4=O)cc3)CC2)cc1`, the IC50 entry in data set [1] and in data set [2] was “Not Active” in each case.
Regarding `CC(=O)c1ccc(N2CCN(S(=O)(=O)c3ccc4c(c3)CC(C)N4C(C)=O)CC2)cc1` (stereo unspecified), the IC50 result in [1] and in data set [2] was “Not Active” throughout.
On to `CC(=O)Nc1ccc(S(=O)(=O)N2CCN(c3ccc(C(C)=O)cc3)CC2)cc1`, for which the IC50 result in data set [1] and in data set [2] was “Not Active” in each case.
Regarding `CC(=O)N1CCN(S(=O)(=O)c2ccc3c(c2)CC(=O)N3)CC1`, the pIC50 is 4.83 in [1] and 4.93 in data set [2].
As to `N#Cc1ccc(N2CCN(S(=O)(=O)c3ccc4c(c3)CC(=O)N4)CC2)cc1`, the pIC50 in [1] is 5.49; in [2] it was 5.54. Besides, in data set [4], the solubility turned out to be 14.9 µM (≈ 5.7 µg/mL). In data set [5], this compound had a t1/2 of 0.95 h.
